From ChEMBL document CHEMBL2040797, “Synthesis of benzimidazoles bearing oxadiazole nucleus as anticancer agents” (2012)

What was measured:
Assay type in all cases: functional
NCI-H23 = assay: Growth inhibition of human NCI-H23 cells at 10 uM after 48 hrs by sulforhodamine B assay; settings: NCI-H23, 48 h, read-out: GI
Procedure, shortened: (§1)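 NCI one-dose primary screen at 10 (printed mM) across the 60-line panel. Cells in RPMI 1640 with 5% FBS and 2 mM L-glutamine, plated at 5000–40,000 cells/well and incubated 24 h before dosing. Exposure 48 h at 37 °C, 5% CO2. Adherent cells were fixed with cold TCA, suspension cells fixed after settling. SRB stain, absorbance 515 nm. Reported as percent growth of treated cells relative to control.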

UACC-257 = assay: Cytotoxicity against human UACC257 cells after 48 hrs by sulforhodamine B assay; settings: UACC-257, 48 h
Procedure, shortened: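 NCI 60 panel five-dose screen. Cells in RPMI 1640 with 5% FBS and 2 mM L-glutamine, plated at 5000–40,000 cells/well and preincubated 24 h. Compounds were tested at five 10-fold concentrations (0.01–100) for 48 h at 37 °C, 5% CO2. Cells were fixed with TCA and stained with SRB, absorbance 515 nm. GI50, TGI and LC50 were taken from % growth curves against time-zero and control.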

MDA-MB-435 [1] = assay: Growth inhibition of human MDA-MB-435 cells at 10 uM after 48 hrs by sulforhodamine B assay; settings: MDA-MB-435, 48 h, read-out: GI; procedure, shortened: as §1
MDA-MB-468 = assay: Growth inhibition of human MDA-MB-468 cells at 10 uM after 48 hrs by sulforhodamine B assay; settings: MDA-MB-468, 48 h, read-out: GI; procedure, shortened: as §1
HL-60(TB) = assay: Growth inhibition of human HL-60(TB) cells at 10 uM after 48 hrs by sulforhodamine B assay; settings: HL-60, 48 h, read-out: GI
Procedure, shortened: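 NCI 60-panel primary one-dose screen. Cells are grown in RPMI 1640 with 5% FBS, plated by doubling time and pre-incubated 24 h at 37 °C, 5% CO2. They are exposed for 48 h to a single concentration. Settled suspension cells are fixed, then SRB-stained with absorbance at 515 nm. Output is percent growth of treated cells relative to untreated control, reported as a mean graph.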

MDA-MB-435 [2] = assay: Cytotoxicity against human MDA-MB-435 cells after 48 hrs by sulforhodamine B assay; settings: MDA-MB-435, 48 h
Procedure, shortened: (§2)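 NCI 60-panel screen. Cells were grown in RPMI 1640 with 5% FBS and L-glutamine and plated at 5000–40,000 cells/well according to doubling time. They were preincubated 24 h at 37 °C, 5% CO2, then exposed 48 h to five 10-fold dilutions. Adherent cells were fixed with cold TCA, final 10%; suspension cells were fixed after settling. Cells were stained with 0.4% SRB and read at 515 nm. Tz/C/Ti growth curves gave GI50, TGI and LC50.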

T47D [3] = assay: Growth inhibition of human T47D cells at 10 uM after 48 hrs by sulforhodamine B assay; settings: read-out: GI
Procedure, shortened: (§3)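 NCI-60 single-dose screen. Cells grown in RPMI 1640 with 5% FBS and L-glutamine, plated at 5000–40,000 cells/well by doubling time, and preincubated 24 h at 37 °C, 5% CO2. Compound stocks in DMSO, added at one concentration, then incubated 48 h. Adherent cells fixed with cold TCA (10% final), stained with 0.4% SRB, dye solubilized in 10 mM Tris base, A515 read. Reported as percent growth relative to untreated control.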

HT-29 = assay: Cytotoxicity against human HT-29 cells after 48 hrs by sulforhodamine B assay; settings: HT-29, 48 h; procedure, shortened: as §2
SNB-75 = assay: Cytotoxicity against human SNB75 cells after 48 hrs by sulforhodamine B assay; settings: SNB-75, 48 h; procedure, shortened: as §2
A498 = assay: Growth inhibition of human A498 cells at 10 uM after 48 hrs by sulforhodamine B assay; settings: A498, 48 h, read-out: GI; procedure, shortened: as §1
IGROV-1 = assay: Cytotoxicity against human IGROV1 cells after 48 hrs by sulforhodamine B assay; settings: IGROV-1, 48 h; procedure, shortened: as §2
786-0 = assay: Growth inhibition of human 786-0 cells at 10 uM after 48 hrs by sulforhodamine B assay; settings: 786-0, 48 h, read-out: GI; procedure, shortened: as §1
Malme-3M = assay: Growth inhibition of human MALME-3M cells at 10 uM after 48 hrs by sulforhodamine B assay; settings: read-out: GI; procedure, shortened: as §1
OVCAR-5 = assay: Cytotoxicity against human OVCAR5 cells after 48 hrs by sulforhodamine B assay; settings: OVCAR-5, 48 h; procedure, shortened: as §2
SK-MEL-5 = assay: Growth inhibition of human SK-MEL-5 cells at 10 uM after 48 hrs by sulforhodamine B assay; settings: SK-MEL-5, 48 h, read-out: GI; procedure, shortened: as §3
HOP-62 = assay: Cytotoxicity against human HOP62 cells after 48 hrs by sulforhodamine B assay; settings: HOP-62, 48 h; procedure, shortened: as §2
M14 = assay: Cytotoxicity against human M14 cells after 48 hrs by sulforhodamine B assay; settings: M14, 48 h; procedure, shortened: as §2
K562 = assay: Growth inhibition of human K562 cells at 10 uM after 48 hrs by sulforhodamine B assay; settings: K562, 48 h, read-out: GI; procedure, shortened: as §1
A549 = assay: Cytotoxicity against human A549 cells after 48 hrs by sulforhodamine B assay; settings: A549, 48 h; procedure, shortened: as §2
HCT-15 = assay: Growth inhibition of human HCT15 cells at 10 uM after 48 hrs by sulforhodamine B assay; settings: HCT-15, 48 h, read-out: GI; procedure, shortened: as §1
RXF 393 = assay: Growth inhibition of human RXF393 cells at 10 uM after 48 hrs by sulforhodamine B assay; settings: RXF 393, 48 h, read-out: GI; procedure, shortened: as §1
DU-145 = assay: Cytotoxicity against human DU145 cells after 48 hrs by sulforhodamine B assay; settings: DU-145, 48 h; procedure, shortened: as §2
CAKI-1 = assay: Growth inhibition of human Caki1 cells at 10 uM after 48 hrs by sulforhodamine B assay; settings: CAKI-1, 48 h, read-out: GI; procedure, shortened: as §1
MCF7 = assay: Cytotoxicity against human MCF7 cells after 48 hrs by sulforhodamine B assay; settings: MCF7, 48 h; procedure, shortened: as §2
KM12 = assay: Cytotoxicity against human KM12 cells after 48 hrs by sulforhodamine B assay; settings: KM12, 48 h; procedure, shortened: as §2
T47D [4] = assay: Cytotoxicity against human T47D cells after 48 hrs by sulforhodamine B assay; procedure, shortened: as §2
[5] = read-out: LC50 (the source's name)

O=C(CCc1nnc(-c2ccc(Cl)cc2Cl)o1)c1nc2ccccc2[nH]1
inhibition of growth at 10 µM (NCI-H23): 38.1% | GI50 (UACC-257): 13.7 µM | TGI (UACC-257): 44.4 µM | CC50 (UACC-257; [5]): 100 µM | inhibition of growth at 10 µM (MDA-MB-435 [1]): 101% | inhibition of growth at 10 µM (MDA-MB-468): 102% | inhibition of growth at 10 µM (HL-60(TB)): 134% | GI50 (MDA-MB-435 [2]): 2 µM | TGI (MDA-MB-435 [2]): 4.77 µM | CC50 (MDA-MB-435 [2]; [5]): 100 µM | inhibition of growth at 10 µM (T47D [3]): 48% | GI50 (HT-29): 3.77 µM | TGI (HT-29): 55.1 µM | CC50 (HT-29; [5]): 100 µM | GI50 (SNB-75): 18.7 µM | CC50 (SNB-75; [5]): 100 µM | inhibition of growth at 10 µM (A498): 41.6% | GI50 (IGROV-1): 5.26 µM | TGI (IGROV-1): 39.1 µM | CC50 (IGROV-1; [5]): 100 µM | inhibition of growth at 10 µM (786-0): 26.2% | inhibition of growth at 10 µM (Malme-3M): 20.7% | GI50 (OVCAR-5): 7.82 µM | TGI (OVCAR-5): 100 µM | CC50 (OVCAR-5; [5]): 100 µM | inhibition of growth at 10 µM (SK-MEL-5): 33% | GI50 (HOP-62): 7.67 µM | TGI (HOP-62): 41.3 µM | CC50 (HOP-62; [5]): 100 µM | GI50 (M14): 5.86 µM | TGI (M14): 31.5 µM | CC50 (M14; [5]): 100 µM | inhibition of growth at 10 µM (K562): 97.8% | GI50 (A549): 10.4 µM | TGI (A549): 100 µM | CC50 (A549; [5]): 100 µM | inhibition of growth at 10 µM (HCT-15): 18.5% | inhibition of growth at 10 µM (RXF 393): 18.4% | GI50 (DU-145): 17.8 µM | TGI (DU-145): 100 µM | CC50 (DU-145; [5]): 100 µM | inhibition of growth at 10 µM (CAKI-1): 40.2% | GI50 (MCF7): 4.57 µM | TGI (MCF7): 100 µM | CC50 (MCF7; [5]): 100 µM | GI50 (KM12): 3.16 µM | TGI (KM12): 11 µM | CC50 (KM12; [5]): 100 µM | GI50 (T47D [4]): 3.34 µM | TGI (T47D [4]): 60 µM | CC50 (T47D [4]; [5]): 100 µM
